Experiments:
Dictyostelium discoideum = experiment: Cytotoxicity to Dictyostelium discoideum; assay type: functional, organism-based
KB = experiment: Cytotoxicity in human nasopharyngeal carcinoma KB cell line; assay type: functional; settings: read-out: LD50 (the source's name)
How it was run: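 Human nasopharyngeal carcinoma KB cells were exposed to bisphosphonates up to a highest tested level of 300 µg mL-1. […] The therapeutic index was KB LD50 divided by TcHK IC50.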

Hexokinase = target: T1, Hexokinase (Trypanosoma cruzi, UniProt Q8ST54); experiment: Inhibitory activity against Trypanosoma cruzi hexokinase
T1 sequence (Q8ST54 whole entry): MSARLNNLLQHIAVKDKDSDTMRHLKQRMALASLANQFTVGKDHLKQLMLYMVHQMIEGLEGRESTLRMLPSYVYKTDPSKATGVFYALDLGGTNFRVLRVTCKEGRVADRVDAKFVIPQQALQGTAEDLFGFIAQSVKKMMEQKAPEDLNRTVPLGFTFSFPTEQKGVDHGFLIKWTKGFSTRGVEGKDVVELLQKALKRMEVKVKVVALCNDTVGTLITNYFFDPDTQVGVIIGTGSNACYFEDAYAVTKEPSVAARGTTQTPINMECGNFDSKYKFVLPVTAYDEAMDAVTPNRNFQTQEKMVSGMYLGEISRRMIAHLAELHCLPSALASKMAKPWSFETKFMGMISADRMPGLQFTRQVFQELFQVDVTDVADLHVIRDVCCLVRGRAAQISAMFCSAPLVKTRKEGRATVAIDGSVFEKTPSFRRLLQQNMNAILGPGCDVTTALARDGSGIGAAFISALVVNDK
How it was run: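 Native glycosomal T. cruzi hexokinase, purified by a previously described procedure. Activity was followed as NADPH formation at 340 nm, coupled to D-glucose-6-phosphate dehydrogenase. Inhibition was reported as IC50.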

TcHK = experiment: Therapeutic index TI=LD50(KB)/IC50(TcHK); settings: human
Trypanosoma cruzi = experiment: Growth inhibition of Trypanosoma cruzi intracellular amastigotes; assay type: functional, organism-based
[1] = KB cells (cytotoxicity) versus TcHK enzyme

| SMILES | IC50 (Dictyostelium discoideum) [µM] | CC50 (KB) [µM] | IC50 (Hexokinase) [µM] | selectivity ratio (TcHK; [1]) | selectivity ratio (TcHK) | IC50 (Trypanosoma cruzi) [µM] |
| --- | --- | --- | --- | --- | --- | --- |
| CC1CCN(C(P(=O)(O)O)P(=O)(O)O)CC1 | 2 | 446 | ≥ 300 | ≤ 1.5 | – | – |
| O=P(O)(O)C(Nc1cccc(-c2ccc(F)c(F)c2)c1)P(=O)(O)O | 77 | ≥ 791 | 2.75 | ≥ 285 | – | – |
| O=P(O)(O)C(O)(c1cccc(-c2ccccc2)c1)P(=O)(O)O | 103 | 797 | 34.7 | – | 23 | – |
| O=P(O)(O)C(O)(C[n+]1cccc(-c2ccccc2)c1)P(=O)(O)O | 3 | 12 | ≥ 300 | ≤ 0.04 | – | – |
| Cc1cccc(Cc2ccc[n+](CC(O)(P(=O)(O)O)P(=O)(O)O)c2)c1 | 889 | 728 | ≥ 300 | ≤ 2.4 | – | – |
| C[C@H](NC(P(=O)(O)O)P(=O)(O)O)c1cccc2ccccc12 | 7 | – | ≥ 300 | – | – | – |
| COCc1cccc(NC(P(=O)(O)O)P(=O)(O)O)c1 | 253 | ≥ 964 | 4.07 | – | > 237 | – |
| O=P(O)(O)C(O)(CC12CC3CC(CC(C3)C1)C2)P(=O)(O)O | – | – | ≥ 300 | – | – | – |
| O=P(O)(O)C(O)(C[n+]1ccccc1)P(=O)(O)O | 3 | ≥ 1060 | ≥ 300 | – | – | – |
| CCOC(=O)C(Cc1cccc(-c2ccccc2)c1)P(=O)(O)O (centres undefined) | – | – | ≥ 300 | – | – | – |
| O=P(O)(O)C(Cc1cccc(-c2ccccc2)c1)S(=O)(=O)O (centres undefined) | – | – | ≥ 300 | – | – | – |
| O=c1ccc(-c2cccc(CC(O)(P(=O)(O)O)P(=O)(O)O)c2)c[nH]1 | – | – | ≥ 300 | – | – | – |
| O=P(O)(O)C(O)(Cn1cnc2ccccc21)P(=O)(O)O | 2 | – | ≥ 300 | – | – | – |
| COc1ccc(NC(P(=O)(O)O)P(=O)(O)O)cn1 | 52 | 302 | ≥ 300 | ≤ 1 | – | – |
| O=P(O)(O)CNc1cccc(-c2ccccc2)c1 | – | – | ≥ 300 | – | – | – |
| O=P(O)(O)C(CN[C@@H](CO)c1ccccc1)P(=O)(O)O | – | – | ≥ 300 | – | – | – |
| Cc1cc(-c2cccc(CC(O)(P(=O)(O)O)P(=O)(O)O)c2)c(F)cc1F | – | – | 2.29 | – | – | – |
| CCn1c2ccccc2c2cc(NC(P(=O)(O)O)P(=O)(O)O)ccc21 | 2050 | 698 | 0.81 | – | – | 2.2 |
| O=P(O)(O)C(Nc1cccc(-c2ccc(O)nc2)c1)P(=O)(O)O | – | – | ≥ 300 | – | – | – |
| C[N+](C)=c1ccn(CC(O)(P(=O)(O)O)P(=O)(O)O)cc1 | 30 | – | ≥ 300 | – | – | – |

| SMILES | IC50 (Dictyostelium discoideum) [µM] | CC50 (KB) [µM] | IC50 (Hexokinase) [µM] | selectivity ratio (TcHK; [1]) | selectivity ratio (TcHK) | IC50 (Trypanosoma cruzi) [µM] |
| --- | --- | --- | --- | --- | --- | --- |
| O=P(O)(O)C(Nc1ccc(F)c(-c2ccccc2)c1)P(=O)(O)O | – | – | 3.63 | – | – | – |
| CC(C)(C)c1cccc(NC(P(=O)(O)O)P(=O)(O)O)c1 | 75 | – | ≥ 300 | – | – | – |
| O=P(O)(O)C(Nc1cccc(Br)c1)P(=O)(O)O | 112 | ≥ 771 | 0.95 | – | ≥ 812 | – |
| O=P(O)(O)C(CNc1cccc(-c2ccccc2)c1)P(=O)(O)O | 62 | ≥ 560 | 3.47 | ≥ 162 | – | – |
| CCCCCCCc1ccc(NC(P(=O)(O)O)P(=O)(O)O)cc1 | 10 | 211 | 1.45 | – | – | – |
| O=P(O)(O)C(O)(Cn1cnc(-c2ccccc2)c1)P(=O)(O)O | 122 | – | 1.82 | – | – | – |
| O=P(O)(O)C(Nc1cccc(CO)c1)P(=O)(O)O | 351 | ≥ 980 | 14.8 | – | ≥ 67 | – |
| O=P(O)(O)C(Nc1ncccc1OCc1ccccc1)P(=O)(O)O | 1 | ≥ 765 | ≥ 300 | – | – | – |
| CN(CCOc1ccccc1)CCC(O)(P(=O)(O)O)P(=O)(O)O | 2 | 311 | ≥ 300 | – | – | – |
| CCCCCCCCCC(O)(P(=O)(O)O)P(=O)(O)O | 10 | ≥ 892 | – | – | – | – |
| Cc1cccnc1NC(P(=O)(O)O)P(=O)(O)O | 3 | 840 | 45.7 | – | – | – |
| O=P(O)(O)C(Nc1cccc(-c2ccccc2)c1)P(=O)(O)O | 211 | 827 | 1.95 | – | – | 47 |
| O=P(O)(O)C(O)(Cc1ccncc1)P(=O)(O)O | – | 1040 | 12.6 | – | – | – |
| O=P(O)(O)C(Nc1ccc(Cl)cc1Cl)P(=O)(O)O [2,4-DICHLOROPHENYLAMINOMETHYLENEBISPHOSPHONIC ACID] | – | – | ≥ 300 | – | – | – |
| O=[N+]([O-])c1cccc(NC(P(=O)(O)O)P(=O)(O)O)c1 [(3-NITROPHENYLAMINO)METHYLENEDIPHOSPHONIC ACID] | 78 | ≥ 635 | 2.4 | ≥ 266 | – | – |
| CCCCN(CC)C(P(=O)(O)O)P(=O)(O)O [(BUTYL(ETHYL)AMINO)METHYLENEDIPHOSPHONIC ACID] | 4 | ≥ 1060 | ≥ 300 | – | – | – |
| O=P(O)(O)C(NC1CC1)P(=O)(O)O [(CYCLOPROPYLAMINO)METHYLENEDIPHOSPHONIC ACID] | 30 | 242 | ≥ 300 | ≤ 0.8 | – | – |
| CCCNC(P(=O)(O)O)P(=O)(O)O [(PROPYLAMINO)METHYLENEDIPHOSPHONIC ACID] | 4 | 457 | ≥ 300 | ≤ 1.5 | – | – |
| O=P(O)(O)C(O)(Cc1cccnc1)P(=O)(O)O [RISEDRONIC ACID] | – | 822 | ≥ 300 | – | – | – |

From ChEMBL document CHEMBL1148603, “Inhibition of Trypanosoma cruzi hexokinase by bisphosphonates” (J Med Chem, 2006)
